Assay results reported in ChEMBL document CHEMBL1124052, “New inhibitors of human renin that contain novel Leu-Val replacements. Examination of the P1 site” (J Med Chem, 1988).
Non-standard residues stand in square brackets, D forms with d. Residues, ends and D or L forms follow the SMILES beside them. *: point of attachment. hCha = N[C@@H](CCC1CCCCC1)C(=O)O; Cha = N[C@@H](CC1CCCCC1)C(=O)O; Chg = N[C@H](C(=O)O)C1CCCCC1; Boc = CC(C)(C)OC(=O)*

Legend:
Renin = biological target: T1, Renin (Homo sapiens, UniProt P00797); experiment: (§1) Inhibition of human renal renin at pH 6
T1 sequence (P00797 whole entry): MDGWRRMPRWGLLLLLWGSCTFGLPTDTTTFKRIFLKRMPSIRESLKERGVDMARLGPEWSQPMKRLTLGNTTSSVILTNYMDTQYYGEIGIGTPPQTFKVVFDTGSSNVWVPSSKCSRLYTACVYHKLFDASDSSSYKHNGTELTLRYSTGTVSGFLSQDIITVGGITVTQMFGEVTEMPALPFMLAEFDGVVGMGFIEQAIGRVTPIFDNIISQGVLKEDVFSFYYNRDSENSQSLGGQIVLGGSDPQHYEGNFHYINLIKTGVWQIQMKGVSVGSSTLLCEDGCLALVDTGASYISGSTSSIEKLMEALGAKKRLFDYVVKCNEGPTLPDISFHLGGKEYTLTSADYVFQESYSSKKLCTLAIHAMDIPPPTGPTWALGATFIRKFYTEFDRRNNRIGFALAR
Method in brief: (§2)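 Purified human renal renin (0.24 mGU) was incubated with pure human angiotensinogen (0.21 µM final) in 0.135 M maleate pH 6.0 with 3 mM EDTA, 1.4 mM PMSF, 0.44% BSA and 1% DMSO. At least three inhibitor levels bracketing the IC50 were preincubated with renin for 5.0 min at 37 °C, then reacted 10.0 min. The reaction was stopped by freezing, angiotensin I was measured by RIA, and the IC50 was taken by regression of percent inhibition.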

Renin (Homo sapiens) [1] = biological target: T2, Renin (Homo sapiens) (UniProt P00797); experiment: Inhibitory activity against human renal renin at pH 6 at concentration 10E-5 M
T2 sequence (whole entry): T1 sequence (P00797 whole entry)

Renin (Homo sapiens) [2] = biological target: T2, Renin (Homo sapiens); experiment: as §1; conditions: concentration not given here; method in brief: as §2

Row | IC50 (Renin) [µM] | SMILES | other results
1 | 35 | C[C@H](NC(=O)[C@H](Cc1ccccc1)NC(=O)OC(C)(C)C)C(=O)N[C@H](C=O)CC12CC3CC(CC(C3)C1)C2 | –
2 | 0.46 | C[C@H](NC(=O)[C@H](Cc1ccccc1)NC(=O)OC(C)(C)C)C(=O)N[C@H](C=O)CC1CCCCC1 (Boc-Phe-Ala-[Cha]-aldehyde) | –
3 | – | CC(C)SC[C@H](O)[C@H](CCC1CCCCC1)NC(=O)[C@H](C)NC(=O)[C@H](Cc1ccccc1)NC(=O)OC(C)(C)C | inhibition (Renin (Homo sapiens) [1]): 45%
4 | 40 | C[C@H](NC(=O)[C@H](Cc1ccccc1)NC(=O)OC(C)(C)C)C(=O)N[C@H](C=O)C(C1CCCCC1)C1CCCCC1 | –
5 | 0.081 | CC(C)C[C@H](NC(=O)[C@H](Cc1cnc[nH]1)NC(=O)[C@H](Cc1ccccc1)NC(=O)OC(C)(C)C)[C@@H](O)CSC(C)C | –
6 | 0.17 | CC(C)SC[C@H](O)[C@H](Cc1ccccc1)NC(=O)[C@H](C)NC(=O)[C@H](Cc1ccccc1)NC(=O)OC(C)(C)C | –
7 | 0.009 | CC(C)SC[C@H](O)[C@H](CC1CCCCC1)NC(=O)[C@H](C)NC(=O)[C@H](Cc1ccccc1)NC(=O)OC(C)(C)C | –
8 | 1 | C[C@H](NC(=O)[C@H](Cc1ccccc1)NC(=O)OC(C)(C)C)C(=O)N[C@H](C=O)C1CCCCC1 (Boc-Phe-Ala-[Chg]-aldehyde) | –
9 | 55 | C[C@H](NC(=O)[C@H](Cc1ccccc1)NC(=O)OC(C)(C)C)C(=O)N[C@H](C=O)CCC1CCCCC1 (Boc-Phe-Ala-[hCha]-aldehyde) | –
10 | 1.5 | CC(C)SC[C@H](O)[C@@H](NC(=O)[C@H](C)NC(=O)[C@H](Cc1ccccc1)NC(=O)OC(C)(C)C)C1CCCCC1 | –
11 | – | Cc1cc(C)c(C[C@H](NC(=O)[C@H](C)NC(=O)[C@H](Cc2ccccc2)NC(=O)OC(C)(C)C)[C@@H](O)CSC(C)C)c(C)c1 | inhibition (Renin (Homo sapiens) [2]): 5%
12 | 2.5 | CC(C)SC[C@H](O)[C@H](CC12CC3CC(CC(C3)C1)C2)NC(=O)[C@H](Cc1c[nH]cn1)NC(=O)[C@H](Cc1ccccc1)NC(=O)OC(C)(C)C | –
13 | 0.15 | CC(C)SC[C@H](O)[C@@H](NC(=O)[C@H](Cc1cnc[nH]1)NC(=O)[C@H](Cc1ccccc1)NC(=O)OC(C)(C)C)C1CCCCC1 | –
14 | – | CC(C)SC[C@H](O)[C@@H](NC(=O)[C@H](C)NC(=O)[C@H](Cc1ccccc1)NC(=O)OC(C)(C)C)C(c1ccccc1)c1ccccc1 | inhibition (Renin (Homo sapiens) [2]): 11%
15 | 1.5 | CC(C)SC[C@H](O)[C@H](CCC1CCCCC1)NC(=O)[C@H](Cc1c[nH]cn1)NC(=O)[C@H](Cc1ccccc1)NC(=O)OC(C)(C)C | –
16 | 20 | CC(C)C[C@@H](C=O)NC(=O)[C@H](C)NC(=O)[C@H](Cc1ccccc1)NC(=O)OC(C)(C)C (Boc-Phe-Ala-Leu-aldehyde) | –
17 | 0.019 | CC(C)SC[C@H](O)[C@H](Cc1ccccc1)NC(=O)[C@H](Cc1cnc[nH]1)NC(=O)[C@H](Cc1ccccc1)NC(=O)OC(C)(C)C | –
18 | – | CC(C)SC[C@H](O)[C@@H](NC(=O)[C@H](Cc1c[nH]cn1)NC(=O)[C@H](Cc1ccccc1)NC(=O)OC(C)(C)C)C(c1ccccc1)c1ccccc1 | inhibition (Renin (Homo sapiens) [2]): 3%
